Results taken from article PMC3058505 (Hepatology (Baltimore, Md.), 2010).
Structures can show the parent of a compound that is named as a salt.

Experiments:
[1] = tested on: HCV NS5A and core protein in NS or FL replicons; assay: Western blot of HCV proteins in NS and FL replicons; assay type: cell-based, hepatitis C virus; settings: biliverdin 20 µM, BR 200 µM or FeCl2 100 µM for 24 h; both replicon lines
Method in brief: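 Log-phase NS (Huh5-15) or FL (Huh7.5 Con1) replicon cells were treated for 24 h. BV and BR were dissolved in 0.2 N NaOH, with vehicle controls. Cells were then lysed and analysed by Western blot with enhanced chemiluminescence detection. Band intensities were quantified by densitometry.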

replicon cells = assay: Proliferation and cytotoxicity assays; assay type: cell-based, human; settings: medium containing 5 or 10% FBS
[2] = tested on: HCV replication in Huh5-15NS replicon; assay: HCV replication in non-structural; assay type: cell-based, hepatitis C virus; settings: for Relative [HCV] [ΔCΤ]: Huh5-15NS, control = 1.0
Method in brief: (§1)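 Log-phase replicon cells were incubated overnight with hemin (0, 5, 10 or 20 µM) or control vehicle. Cells were Huh7.5FL (full-length Con1) or Huh5-15NS (subgenomic). Relative HCV RNA was found by real-time RT-PCR with the comparative cycle threshold (ΔCT) method and normalised to vehicle control = 1.0. Each value is the mean of four determinations.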

[3] = tested on: HCV replication in Huh7.5FL Con1 replicon; assay: HCV replication in full-length; assay type: cell-based, hepatitis C virus; settings: for Relative [HCV] [ΔCΤ]: Huh7.5FL, control = 1.0
Method in brief: as §1

[4] = molecular target: endogenous NS3/4A protease from replicon microsomes (Hepatitis C virus genotype 1b, UniProt Q9WMX2); assay type: biochemical
Chain of endogenous NS3/4A protease from replicon microsomes (Q9WMX2 1027-1657): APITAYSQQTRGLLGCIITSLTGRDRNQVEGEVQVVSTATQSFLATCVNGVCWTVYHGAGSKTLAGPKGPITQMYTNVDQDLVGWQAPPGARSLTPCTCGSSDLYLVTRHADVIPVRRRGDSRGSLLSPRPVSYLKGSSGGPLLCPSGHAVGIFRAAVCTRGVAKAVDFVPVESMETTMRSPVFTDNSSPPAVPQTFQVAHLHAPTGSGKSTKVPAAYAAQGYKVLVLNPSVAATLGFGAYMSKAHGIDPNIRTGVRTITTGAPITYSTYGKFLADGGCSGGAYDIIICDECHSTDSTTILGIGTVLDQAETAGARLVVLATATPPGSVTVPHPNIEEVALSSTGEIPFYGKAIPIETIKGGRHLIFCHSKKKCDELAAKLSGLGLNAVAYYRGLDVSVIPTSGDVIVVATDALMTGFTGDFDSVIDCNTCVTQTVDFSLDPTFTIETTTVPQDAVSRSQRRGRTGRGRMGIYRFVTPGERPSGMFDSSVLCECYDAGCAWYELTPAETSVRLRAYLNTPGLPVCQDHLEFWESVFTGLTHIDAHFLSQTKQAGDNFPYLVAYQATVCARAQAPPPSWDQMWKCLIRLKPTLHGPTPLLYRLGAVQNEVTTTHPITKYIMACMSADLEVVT
Chain of endogenous NS3/4A protease from replicon microsomes (Q9WMX2 1658-1711): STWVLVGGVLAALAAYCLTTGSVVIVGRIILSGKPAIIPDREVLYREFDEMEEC

[5] = tested on: HCV replication in FL or NS replicons; assay type: cell-based, hepatitis C virus; settings: 50 or 100 µM BV overnight with α-interferon
Method in brief: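 Cell lines were Huh7.5 cells with full-length Con1 replicons (FL) and Huh5-15 cells with subgenomic replicons (NS). They received α-interferon alone or with BV. BV was dissolved in 0.2 N NaOH, and controls got the same NaOH volume. HCV RNA was measured by real-time RT-PCR using the comparative cycle threshold (ΔCT) method. Values are mean ± SEM of 3 determinations per point.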

[6] = molecular target: HCV NS3/4A protease (recombinant) (Hepatitis C virus genotype 1b, UniProt O92972); assay: SensoLyte 620 HCV Protease Assay with recombinant NS3/4A protease; assay type: biochemical
Chain of HCV NS3/4A protease (recombinant) (O92972 1013-1207, looked up, natural form): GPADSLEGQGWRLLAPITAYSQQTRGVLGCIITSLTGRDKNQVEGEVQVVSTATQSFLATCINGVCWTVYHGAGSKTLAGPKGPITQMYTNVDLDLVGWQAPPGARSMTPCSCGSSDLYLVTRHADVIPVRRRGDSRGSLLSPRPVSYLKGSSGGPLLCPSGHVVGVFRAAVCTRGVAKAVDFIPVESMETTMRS

[7] = tested on: J6/JFH infectious HCV in Huh7.5 cells; assay: J6/JFH HCV infection of Huh7.5 cells; assay type: cell-based, hepatitis C virus; settings: BV 20–200 µM, 72 h; HCV polyvalent sera immunoreactivity and HCV RNA
Method in brief: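 Huh7.5 cells were inoculated with infectious J6/JFH HCV and passed. They were then treated with BV at 0, 20 or 200 µM for 72 h. Cells were fixed in absolute methanol, washed in PBS and stained with genotype 2A polyvalent human serum. Detection used an anti-human alkaline phosphatase conjugate and photomicroscopy. HCV RNA was measured by ΔCT real-time RT-PCR, 3–5 determinations per group, mean ± SEM.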

Compound: C=CC1=C(C)/C(=C/c2[nH]c(Cc3[nH]c(/C=C4\NC(=O)C(C)=C4C=C)c(C)c3CCC(=O)O)c(CCC(=O)O)c2C)NC1=O [BR, bilirubin]
- Effect on HCV protein expression by Western blot [1]: decreased NS5A
- Effect on cellular proliferation or toxicity (replicon cells): no effect

Compound: hemin [Heme]
- Relative [HCV] [ΔCΤ] ([2]; heme 5 uM overnight): 0.27
- Relative [HCV] [ΔCΤ] ([2]; heme 10 uM overnight): 0.09
- Relative [HCV] [ΔCΤ] ([2]; heme 20 uM overnight): 0.03
- Lowest level at which antiviral effect is apparent ([2]; NS replicon, overnight incubation with hemin): 5 µM
- Lowest level at which antiviral effect is apparent ([3]; FL replicon, overnight incubation with hemin): 5 µM
- Relative [HCV] [ΔCΤ] ([3]; heme 5 uM overnight): 0.22
- Relative [HCV] [ΔCΤ] ([3]; heme 10 uM overnight): 0.08
- Relative [HCV] [ΔCΤ] ([3]; heme 20 uM overnight): 0.04

Compound: C=CC1=C(C)/C(=C/C2=NC(=C\c3[nH]c(/C=C4\NC(=O)C(C)=C4C=C)c(C)c3CCC(=O)O)/C(CCC(=O)O)=C2C)NC1=O [Biliverdin, biliverdin-IX-α hydrochloride]
- Inhibition of endogenous NS3/4A protease [4]: potently inhibited
- Effect on α-interferon antiviral activity [5]: clear additive effect
- Effect on HCV protein expression by Western blot [1]: decreased NS5A
- Ki [6]: 600 nM
- Mode of inhibition of NS3/4A protease ([6]; Lineweaver-Burk plots): mixed competitive and non-competitive inhibition
- Effect of BV combined with #25346 on protease activity ([6]; assays in the presence of both BV and #25346): additive effect
- Effect on Huh7.5 cell infection with J6/JFH [7]: markedly decreased
- Effect on cellular proliferation or toxicity (replicon cells): no effect

Compound: [Cl][Fe][Cl] [FeCl2]
- Effect on HCV protein expression by Western blot [1]: decreased NS5A and core protein
